Assay outcomes: PubChem, several laboratories
Hits are enriched below; roughly 1.3% of the tested compounds scored in any of these assays.
Yeast lifespan up = compounds extending yeast replicative lifespan, primary screen, S. cerevisiae, OD615 | S. cerevisiae growth with nicotinamide; deaD strain in restrictive glucose medium | inhibition of the nicotinamide effect, % at 10 µM | hit rate 0.68% among 130,000 | AID 775, 2007;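 active = inhibition above a set limit, placed 3 SD over the median of all compounds, cut at about 26% in these data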;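 also: 0% = nicotinamide-treated wells and 100% = cells grown without nicotinamide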
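System: DeaD-strain S. cerevisiae / Buffer or medium: CSMM-D, restrictive glucose (dextrose) synthetic minimal medium / Probe or stimulus: nicotinamide, 1.5 mM, co-present with compound / Compound: one concentration, 10 µM, DMSO 0.25% / Incubation: 48 h compound exposure at 30 °C, humidified / Technique: optical density (absorbance) at 615 nm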
Yeast growth inh = growth inhibitors of yeast BB579 in restrictive medium, primary screen, yeast lifespan-shortening project, S. cerevisiae. OD615, 48 h. inhibition, % at 10 µM. hit rate 0.51% among 140,000;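 active = inhibition above a set limit, 3 SD over the mean compound inhibition, cut at about 44% in these data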
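System: DeaD yeast strain BB579; buffer or medium: CSMM-D dextrose restrictive medium; technique: OD at 615 nm; schedule: 4 h cell preincubation, 48 h compound exposure, 30 °C humidified; doses: single 10 µM dose; controls: amphotericin B 10 µg/mL, positive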
Efa HMGR inh = inhibitors of E. faecalis class II HMGR, primary screen, biochemical, Enterococcus faecalis | AID 1066, 2008 | purified E. faecalis HMGR, NADPH absorbance 340 nm kinetic | inhibition, % at 10 µM | HMG-CoA reductase (Enterococcus faecalis, mvaE) | hit rate 0.41% among 190,000;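 active = inhibition above a set limit, the median over all tested compounds plus 3 SD, cut at about 9.5% in these data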;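 also: enzyme runs in reverse so mevalonate oxidation gives rising NADPH absorbance; 0% = complete reaction with DMSO and 100% = background rate lacking mevalonate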
sdo1 growth = growth rescue of sdo1-depleted yeast, primary screen, S. cerevisiae, bone marrow failure model; S. cerevisiae sdo1-depleted JHY4D growth rescue, OD600 30 h; stronger effect = higher value; pdr5 snq2 efflux-pump mutant strain; z-score at 10 µM; hit rate 0.21% among 140,000; AID 817, 2007;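 active = z-score above 3 at both the 24 hr and the 30 hr optical density reads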;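 also: z-score against mean and SD of all compound wells on the same plate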
Numbers without * were called inactive; / = not tested or not shown.

SMILES | Yeast lifespan up | Yeast growth inh | Efa HMGR inh | sdo1 growth
CCN(CC)C(=O)CSc1nnc([C@H](CCSC)NC(=O)OC(C)(C)C)o1 | -9 | -24 | 4 | 0.13
Cc1nc(N/N=C/c2ccccn2)sc1C | -3 | 44* | -3 | -2
Oc1c(Cl)cc(Cl)cc1Sc1cc(Cl)cc(Cl)c1O | 11 | 53* | -3 | -2.8
C=C(C(=O)c1ccccc1)C(C)C(=C)C(=O)c1ccccc1 | 46* | -29 | -1 | -1
COc1ccc2c(c1)[nH]c1c(=O)n(N)cnc12 | -3 | 5 | -5 | 0.73
Cc1cccc(OCCn2cc(/C=N/NC(=O)c3ccncc3)c3ccccc32)c1 | -8 | 54* | -6 | -1.1
CC1(C)CNC(=O)c2sc(NC(=O)c3ccccc3)nc2C1 | / | / | 14* | /
O=C(c1ccccc1)C1CCc2occc2C1=O (centres undefined) | -17 | -31 | 3 | 0.79
O=c1c2ccccc2sn1-c1ccc(S(=O)(=O)N2CCCC2)cc1 | 0 | -9 | -3 | -1.2
CN(C)S(=O)(=O)c1cccc(C(=O)Nc2ccc(S(=O)(=O)N3CCCC3)cc2)c1 | / | / | 14* | /
Cc1ccc(-n2nnc3c(=O)n(CC(=O)N4CCC(C)CC4)cnc32)cc1 | -5 | 43* | 2 | -0.14
O=C1/C(=C/c2cccs2)Sc2ccccc21 | -5 | -46 | 11* | 0.07
S=C(NCC1CCCO1)N1CCN(Cc2ccccc2)CC1 (centres undefined) | / | / | 3 | /
O=C(Cc1cccs1)Nc1cc(SCCO)cc([N+](=O)[O-])c1 | -2 | -9 | -3 | -0.13
O=C(Cc1ccc(Br)cc1)N1CCN(c2ccccc2O)CC1 | 0 | -28 | 0 | -0.52
Cc1ccccc1C(=O)N/N=C1/SCC(=O)N1Cc1ccccc1 | / | / | -3 | /
C=CCOc1c(Cl)cc(CNc2nccs2)cc1OC | / | / | -1 | /
Cc1ccc2nc(-c3ccc(NS(=O)(=O)c4ccc(F)cc4)cc3)sc2c1 | -7 | 91* | -4 | -1.7
CCOC(=O)/C(=C\c1ccc(Cl)cc1)c1nc2sc(C)c(C)c2c(=O)[nH]1 | 32* | -14 | -7 | -1.7
CC1=NN(c2ccc(C)cc2C)C(=O)C1C(c1ccccc1)C1C(=O)N(c2ccc(C)cc2C)N=C1C (centres undefined) | 21 | -28 | 9.6* | 1.1
N#CC1(c2ccc(NC(=O)c3ccccc3)cc2)CCCC1 | -13 | -22 | 13* | -1.6
CCOC(=O)C1(Cc2ccccc2Cl)CCN(C(=O)c2cnccn2)CC1 | / | / | -8 | /
CCN(Cc1cc(=O)n2ccsc2n1)Cc1nc2ccccc2c(=O)[nH]1 | / | / | 11* | /
Fc1ccc(N/N=C/c2ccncc2)c(F)c1 | -11 | -1 | 0 | 0.14
O=C(O)C(Cc1ccccc1)N1C(=O)c2ccccc2C1=O (centres undefined) | -6 | 6 | 2 | 0.54
SMILES | Yeast lifespan up | Yeast growth inh | Efa HMGR inh | sdo1 growth
COc1ccc(-c2cc(C(=O)N3CCc4ccccc4C3)no2)cc1 | / | / | 2 | /
CCC(CO)NCc1sccc1C (centres undefined) | / | / | 10* | /
Cc1ccc2c(C)c(C(=O)NCc3ccc(S(N)(=O)=O)cc3)oc2c1 | / | / | 3 | /
CCCC[n+]1c(-c2ccc(Cl)cc2Cl)csc1Nc1ccccc1 | 32* | -25 | -6 | 0.03
C=C(CC)C(=O)c1ccc(OCC(=O)O)c(Cl)c1Cl | 58* | -33 | -7 | -1.3
Cc1cc(C)nc(NC(=O)CCC2CCCC2)c1 | / | -22 | 9.9* | -0.84
COc1ccc(C(=O)Nc2ccc(OCc3ccccc3)cc2)cc1[N+](=O)[O-] | 60* | 9 | -3 | -0.43
Cc1cc(C)cc(-n2c(SCC(=O)NCc3ccco3)nc3ccccc3c2=O)c1 | 56* | -41 | 2 | -1.1
COc1ccc(C2CC(=O)C(C=NCCN3CCN(C(C)=O)CC3)=C(O)C2)cc1 (centres undefined) | / | -34 | -4 | 0.56
COC(=O)n1c(=S)oc2cc(Cl)ccc21 | -20 | -35 | -2 | -0.11
COc1ccc2c(c1)[nH]c1c(Cl)ncnc12 | -10 | 61* | -2 | 0.98
Cc1nn(-c2ccccc2)c(Cl)c1/C=N/NC(=O)c1ccc(NS(=O)(=O)c2cccs2)cc1 | / | / | 9.6* | /
COc1ccc(C2CC(c3cccs3)=NN2C(=O)COC(=O)C2CCCCC2)cc1OC (centres undefined) | / | / | -8 | /
CCN1CCN(c2ccc(NC(=O)CCc3c(C)nc4c(-c5ccc(F)cc5)c(C)nn4c3C)cc2)CC1 | / | / | 4 | /
N=c1occ(C(=O)c2cc(F)ccc2O)cc1C(=O)NC1CCCCC1 | / | / | 2 | /
Cc1c(C(=O)Nc2ccc(OCc3ccccc3)cc2)cccc1[N+](=O)[O-] | -11 | -55 | 0 | -0.03
Cc1ccc(C(=O)n2nnc3ccccc32)cc1[N+](=O)[O-] | 32* | -32 | 1 | -0.67
Nc1c(Cl)ncnc1N/N=C/c1ccccn1 | -13 | 96* | -3 | -0.07
CC1Cc2ccccc2N1C(=S)NC(=O)C1(C)CC1(Cl)Cl (centres undefined) | / | / | -2 | /
O=C1NC(c2ccccn2)Nc2sc3c(c21)CCC3 (centres undefined) | -8 | 75* | -8 | 1
O=c1/c(=C/c2cccc3ccccc23)sc2ncnn12 | 29* | -20 | 1 | -1.1
COc1ccccc1NC(=S)N1CCCc2ccccc21 | / | / | 16* | /
COc1ccc(C[C@H]2COC(=O)[C@@H]2Cc2ccc(OC3OC(CO)C(O)C(O)C3O)c(OC)c2)cc1OC (some centres undefined) | 0 | -24 | 20* | 0.42
CC(C)(C)OC(=O)N1CCC2(CC1)C(C#N)=C(N)OC1=C2C(=O)CCC1 | / | / | -3 | /
Cc1nc2ccccc2n1CC(O)COc1ccc(Br)cc1 (centres undefined) | / | / | 1 | /
SMILES | Yeast lifespan up | Yeast growth inh | Efa HMGR inh | sdo1 growth
Cc1ccc(C(OCC(C)(C)C[N+](C)(C)C)c2ccccc2)cc1 (centres undefined) | / | / | -1 | /
CCSc1nnc(NC(=O)c2nc3nc(C)cc(C)n3n2)s1 | / | / | 4 | /
Cc1cccc(N/N=C(\C#N)S(=O)(=O)C(C)(C)C)c1 | / | / | 17* | /
COc1ccccc1/C=C/C(=O)NCc1ccccn1 | / | / | -7 | /
OCCNC(=S)NCCc1ccccc1 | 3 | -20 | -5 | 0.98
COc1ccc(NC(=O)c2ccccc2SC)cc1 | / | / | 9.6* | /
CCOC(=O)C/C(C)=N/NC(=O)Nc1ccccc1 | 31* | -28 | -2 | -0.46
